CendR NRP1 mod – NRP-1/CendR interaction modulation; O14786; FAM-RPARPAR peptide binding to NRP-1, fluorescence polarization; inhibition, % at 25 µM; hit rate 0.85% among 360,000; AID 602438;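 active = inhibition or corrected inhibition above about 18%, plus a signal ratio from 0.5 to 1.5, limit read from the data, passing the limit was not always enough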
SENP1 inh – blocks the human SENP1 SUMO protease catalytic domain | Q9P0U3 | recombinant SENP1 catalytic domain, CyPet-SUMO1-YPet FRET cleavage | AID 624204 | hit rate 0.21% among 360,000 | inhibition, % at 10 µM;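 active = inhibition at least 30% at 10 µM, raw YFP signal under a set limit, fluorescence ratio 0.5 to 1.5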
Target sequence (Q9P0U3 419-644 limits assumed): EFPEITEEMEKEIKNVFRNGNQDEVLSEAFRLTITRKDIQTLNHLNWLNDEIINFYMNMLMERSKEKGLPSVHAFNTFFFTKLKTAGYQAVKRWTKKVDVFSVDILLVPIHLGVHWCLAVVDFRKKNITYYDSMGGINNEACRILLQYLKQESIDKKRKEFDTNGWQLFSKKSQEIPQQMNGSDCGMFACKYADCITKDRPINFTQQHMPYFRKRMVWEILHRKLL
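System: Recombinant human SENP1 catalytic domain, His6-tagged | Incubation: Enzyme reaction for 50 min at room temperature, dark | Medium: Tris pH 8 with BME, BSA, NP40 and catalase | Also added: 25 nM SUMO1 FRET substrate | Compound: 10 µM single point, 0.5% DMSO | Measured by: FRET fluorescence in CFP and YFP emission channels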
MT1-MMP act inh – inhibitors of human MT1-MMP activation; HT1080 RFP-PRO-GFP cells, GFP/RFP ratio fluorescence, overnight; percent of plate control window, DMSO zero; GFP/RFP ratio change, % at 20 µM; hit rate 0.061% among 360,000;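 active = GFP/RFP ratio change of at least 30% with cell ATP level not reduced by more than half and red fluorescence within 50% of control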
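Material: RFP-PRO-GFP reporter HT1080 cells. Dosing: single-point 20 µM compound, 1% DMSO. Controls: DMSO and RFP-L50D-GFP cell wells. Timing: cells overnight before dosing, compound overnight, 37 °C, 5% CO2. Measure: GFP/RFP fluorescence ratio.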
MIN6 prolif – inducers of beta-cell replication in MIN6 cells; AID 2380; MIN6 cells proliferation, ATPlite luminescence, 48 h; cells starved in 0.2% serum; 100% = growth in 10% serum; proliferation, % at 10 µM; hit rate 0.29% among 330,000;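 active = compounds whose signal lies at least 3.5 SD above the mean of all wells on their plate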
DAGLB inh – blocks human DAGLB lipase activity. AID 504411. HEK293T DAGLB membrane lysate, EnzChek fluorogenic substrate. inhibition, % at 5.17 µM. hit rate 0.059% among 340,000; in the data active = inhibition above about 34%
Myeloid diff 2 – promotes myeloid progenitor differentiation; ER-HoxA9 myeloid progenitors, lysozyme-GFP differentiation, flow cytometry; calls only at 10 µM; hit rate 1% among 360,000; AID 624256;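 active = normalized GFP-positive differentiation at or above the plate's own cutoff, the solvent-only control mean plus 3 SD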;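 note: cells exposed to compound for four days before flow analysis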
Myeloid diff – myeloid differentiation induction. AID 651706. ER-HoxA9 myeloid progenitors, GFP/Mac1 double-positive flow. hit rate 2% among 2,300. shares compounds with Myeloid diff 2. calls only;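 active = share of green or green-and-red cells above 9 and 9% in run 1 or 4 and 3% in run 2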
GFP autofluor – flagged as fluorescent in myeloid differentiation counter-screen; shares compounds with Myeloid diff 2; AID 651707; fluorescence response, % (concentration not given with the values); hit rate 7.4% among 2,300; ER-HoxA9 myeloid progenitors, no estrogen, GFP autofluorescence flow cytometry; vehicle wells 0%, positive control 100%;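 active = over 5% cells positive for green fluorescent reporter, or over 2% positive for both it and APC stain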
Hits are given with their value; i = inactive; ? = inconclusive; nt = no result given; + = active, no number. An excerpt weighted towards active compounds, which were near 2.4% of everything screened.

SMILES	CendR NRP1 mod	SENP1 inh	MT1-MMP act inh	MIN6 prolif	DAGLB inh	Myeloid diff 2	Myeloid diff	GFP autofluor
CC(=O)OCCCCON1C(=O)c2ccccc2C1=O	i	i	i	i	i	nt	i	i
CC1(c2nc3ccccc3[nH]2)c2ccccc2C(=O)N1C1CC1 (stereo unspecified)	i	i	i	nt	nt	i	nt	nt
O=C(CN1CCN(c2ncccn2)CC1)Nc1ccccc1-n1cccc1	i	i	nt	i	i	+	i	i
Cc1ccc2oc(=O)c3cnn(CC(=O)N4CCCc5ccccc54)c3c2c1	i	i	i	i	i	i	i	i
Cc1c(C)c2c(OCC(=O)NCc3ccccn3)cc3c(c2oc1=O)CCC(C)(C)O3	i	i	i	i	i	i	nt	nt
COc1ccc(N2CCN(C(=O)CN(C)S(=O)(=O)c3cc(C)ccc3OC)CC2)cc1	i	i	i	i	i	i	nt	nt
COc1ccc(-c2cc(C(=O)N3CCN(c4ccccc4OC)CC3)no2)cc1OC	i	i	i	i	i	i	i	i
Cn1c(Cn2cnc(Cl)c2Cl)nc2ccccc21	i	i	i	i	i	i	i	i
CC1CCc2c(sc(Nc3nc4c(F)cccc4s3)c2C(N)=O)C1 (stereo unspecified)	i	i	i	i	i	+	i	6.4
CCC(C)/C(C)=N/NC(=O)c1ccc(CSc2nc3ccccc3s2)cc1 (stereo unspecified)	i	i	i	i	i	i	i	6.1
CCOc1ccc(Nc2oc(-c3ccco3)nc2C#N)cc1	i	i	i	i	i	+	i	i
COC(=O)c1ccccc1NC(=O)C1CC=CCC1C(=O)O (stereo unspecified)	i	i	i	i	i	i	i	i
CCN(CC)c1ccc(/C=C2\CCC(/C=C(/C#N)C(=O)Nc3ccccc3F)=C2N2CCOCC2)cc1	i	i	i	nt	i	i	nt	nt
Cc1sc2nc(SCC(=O)N(CCO)CCO)nc(N)c2c1C	i	i	i	i	i	i	nt	nt
Cc1c(Br)c(C(F)(F)F)nn1CC(=O)NCCCn1ccnc1	i	i	i	i	i	i	nt	nt
CCN1C(=O)/C(=C/c2ccc(N3CCCC3)cc2)NC1=S	i	i	i	i	i	+	i	93.0
Cn1c(=O)c2c(SCc3c(F)cccc3Cl)nc(CC(C)(C)C)nc2n(C)c1=O	i	i	i	i	i	i	nt	nt
CCn1c(/C=C/c2ccc(O)c(O)c2)nc2ccccc2c1=O	i	i	i	i	i	i	nt	nt
COc1cccc(N=Nc2ccc(O)c3ncccc23)c1	i	i	i	i	i	?	nt	nt
Cc1cc2c3c(c1)C1(C(=O)N3C(C)(C)CC2C)C(C#N)=C(N)Oc2n[nH]c(C)c21 (stereo unspecified)	i	i	i	i	i	i	nt	nt
CC(OC(=O)[C@H](C)N=C1NS(=O)(=O)c2ccccc21)C(=O)Nc1ccc(F)c(F)c1F (stereo partly specified)	i	i	i	nt	i	i	nt	nt
CCN1CCN(c2ccc(S(=O)(=O)N3CCCCC3)cc2NC(=O)c2ccc([N+](=O)[O-])s2)CC1	i	i	i	i	i	+	i	i
Cc1ccc(C(=O)NCC(=O)N2CCN(c3ccccc3O)CC2)s1	i	i	i	nt	i	i	nt	nt
CCCC(=O)Nc1ccc(NC(=O)c2cccc(OC)c2)nc1	i	i	i	i	i	i	nt	nt
CCOC(=O)c1cc2sccc2n1CC(=O)N1CCCc2ccccc21	i	i	i	i	i	+	i	i
SMILES	CendR NRP1 mod	SENP1 inh	MT1-MMP act inh	MIN6 prolif	DAGLB inh	Myeloid diff 2	Myeloid diff	GFP autofluor
COC(=O)C1=C(C)N(Cc2ccccc2)C(=NCc2cc(OC)c(OC)c(OC)c2)N[C@H]1CCc1ccccc1	i	i	i	i	i	+	i	i
CC(C)=CCC/C(C)=C/CNC(=O)C[C@H]1C[C@H](C(=O)N2CCCCC2)[C@@]2(C)c3[nH]c4ccc(Cl)cc4c3CCN2C1=O	i	i	i	nt	i	+	i	i
COc1ccc(NC(=O)COC(=O)C2CC(=O)N(CCc3ccc(OC)c(OC)c3)C2)cc1Cl (stereo unspecified)	i	i	i	i	i	i	nt	nt
O=C(CSc1nc2ccsc2c(=O)n1NC(=O)c1ccccc1)Nc1nccs1	i	i	i	i	i	+	i	i
CN(c1ccc(C(=O)NCc2ccc3c(c2)OCO3)cc1)S(=O)(=O)c1ccccc1	i	i	i	i	i	i	i	i
O=C(NCc1ccccc1)C1=C[C@@H](c2csc3ccccc23)C[C@@H](OCc2ccc(CO)cc2)O1	i	i	i	i	i	+	i	i
COc1cccc(C=Nc2cccc3c(=O)[nH][nH]c(=O)c23)c1O	i	i	i	i	i	+	i	i
COc1ccc(CCNC(=O)c2cccs2)cc1	i	i	i	i	i	i	nt	nt
Cc1cc(C)n(-c2nnc3n2N=C(c2c[nH]c4ccccc24)CS3)n1	23	i	i	i	i	i	i	i
COC(=O)[C@H]1[C@@H](C)N(Cc2ccccc2)C(=O)N[C@H]1c1ccccc1	i	i	i	i	i	i	nt	nt
CCOC(=O)c1ccc(N=c2sc(C(=O)OC)cc(=O)n2C2CC2)cc1	i	i	i	i	i	i	i	i
Cc1ccc(C(=O)N2CCN(S(=O)(=O)c3ccccc3)CC2)cc1	i	i	i	i	i	i	nt	nt
CC(C)CC(=O)c1c[nH]c(C(=O)NCCc2ccccn2)c1	i	i	i	i	i	i	i	i
COCC(=O)Nc1c(C(=O)Nc2cccc(OC)c2)oc2ccccc12	i	i	i	i	i	i	i	i
CC(C)(C)c1ccc(OCc2ccc(C(=O)NN)o2)cc1	i	i	i	i	i	+	i	i
N#CC1(Nc2ccc([N+](=O)[O-])cc2)CCCC1	i	i	i	nt	i	i	nt	nt
COc1ccccc1-c1ccc2c(c1)O[C@@H](CN(C)C(=O)Nc1cccc(F)c1)[C@H](C)CN([C@H](C)CO)S2(=O)=O	i	i	i	nt	i	i	i	i
COc1ccc(C(=O)NC(=S)Nc2cccc(S(=O)(=O)N3CCOCC3)c2)cc1	i	i	i	i	i	i	i	i
COc1ccc(OC)c(C2=CC(=O)C[C@H](c3ccc4c(c3)OCO4)C2)c1	i	i	i	i	i	i	nt	nt
COCCCNC(=S)NC1CC2CCCC(C1)N2Cc1ccco1 (stereo unspecified)	i	i	i	i	i	i	i	i
C/C(=N\NC(=O)c1ccc2c(c1)OCO2)c1ccc(NC(=O)CCCC(=O)O)cc1	i	i	i	i	i	i	i	i
Cc1ccc(NS(=O)(=O)c2cccc(C(=O)NNC(=O)c3ccco3)c2)c(C)c1	i	i	i	i	i	+	i	i
